The source made the active and inactive calls. The calls are words filed in the database; no cut-off is given here.
Experiments:
[1] = tested on: SK-BR-3; test: Cell cycle arrest in human SK-BR-3 cells assessed as accumulation at G2/M phase at 0.10 uM after 3 hrs using propidium iodide staining by FACS analysis; type: functional
Method in brief: (§1)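 SKBR-3 cells in RPMI1640 with 10% heat-inactivated FBS at 37 °C and 5% CO₂ were treated for the stated times. Cells were fixed overnight in 70% EtOH at −20 °C, then stained with propidium iodide buffer (38 mM sodium citrate pH 7.5, 69 µM PI, 120 µg/mL RNase A) for 15 min at room temperature in the dark. Up to 1×10⁴ gated cells were analyzed by flow cytometry, giving percent distribution per phase.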

[2] = tested on: SK-BR-3; test: Cell cycle arrest in human SK-BR-3 cells assessed as accumulation at S phase at 0.25 uM after 12 hrs using propidium iodide staining by FACS analysis; type: functional
[3] = tested on: SK-BR-3; test: Cell cycle arrest in human SK-BR-3 cells assessed as accumulation at G2/M phase at 0.25 uM after 12 hrs using propidium iodide staining by FACS analysis; type: functional; method in brief: as §1
[4] = tested on: SK-BR-3; test: Cell cycle arrest in human SK-BR-3 cells assessed as accumulation at Sub-G1 phase at 5 uM after 12 hrs using propidium iodide staining by FACS analysis; type: functional
[5] = tested on: SK-BR-3; test: Cell cycle arrest in human SK-BR-3 cells assessed as accumulation at G1 phase at 0.10 uM after 18 hrs using propidium iodide staining by FACS analysis; type: functional; method in brief: as §1
[6] = tested on: SK-BR-3; test: Cell cycle arrest in human SK-BR-3 cells assessed as accumulation at G1 phase at 5 uM after 18 hrs using propidium iodide staining by FACS analysis; type: functional; method in brief: as §1
[7] = tested on: SK-BR-3; test: Cell cycle arrest in human SK-BR-3 cells assessed as accumulation at G2/M phase at 0.10 uM after 24 hrs using propidium iodide staining by FACS analysis; type: functional; method in brief: as §1
[8] = tested on: SK-BR-3; test: Cell cycle arrest in human SK-BR-3 cells assessed as accumulation at Sub-G1 phase at 0.25 uM after 24 hrs using propidium iodide staining by FACS analysis; type: functional
[9] = tested on: SK-BR-3; test: Cell cycle arrest in human SK-BR-3 cells assessed as accumulation at G2/M phase at 0.50 uM after 24 hrs using propidium iodide staining by FACS analysis; type: functional; method in brief: as §1
[10] = tested on: HL-60(TB); test: Growth inhibition of human HL-60(TB) cells after 48 hrs by SRB assay; type: functional
Method in brief: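 Tested in the 60-cell-line panel of the NCI Developmental Therapeutics Program with 48 h drug exposure. The read-out is cellular protein.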

[11] = tested on: HOP-62; test: Growth inhibition of human HOP62 cells after 48 hrs by SRB assay; type: functional
[12] = tested on: NCI-H226; test: Growth inhibition of human NCI-H226 cells after 48 hrs by SRB assay; type: functional
[13] = tested on: NCI-H23; test: Growth inhibition of human NCI-H23 cells after 48 hrs by SRB assay; type: functional
[14] = tested on: HCC 2998; test: Growth inhibition of human HCC2998 cells after 48 hrs by SRB assay; type: functional
[15] = tested on: HCT-116; test: Growth inhibition of human HCT116 cells after 48 hrs by SRB assay; type: functional
[16] = tested on: SF-268; test: Growth inhibition of human SF268 cells after 48 hrs by SRB assay; type: functional
[17] = tested on: SF-539; test: Growth inhibition of human SF539 cells after 48 hrs by SRB assay; type: functional
[18] = tested on: U-251; test: Growth inhibition of human U251 cells after 48 hrs by SRB assay; type: functional
[19] = tested on: SK-MEL-2; test: Growth inhibition of human SK-MEL-2 cells after 48 hrs by SRB assay; type: functional
[20] = tested on: SK-MEL-28; test: Growth inhibition of human SK-MEL-28 cells after 48 hrs by SRB assay; type: functional
[21] = tested on: OVCAR-3; test: Growth inhibition of human OVCAR3 cells after 48 hrs by SRB assay; type: functional
[22] = tested on: OVCAR-4; test: Growth inhibition of human OVCAR4 cells after 48 hrs by SRB assay; type: functional
[23] = tested on: UO-31; test: Growth inhibition of human UO31 cells after 48 hrs by SRB assay; type: functional
[24] = tested on: MDA-MB-468; test: Growth inhibition of human MDA-MB-468 cells after 48 hrs by SRB assay; type: functional
[25] = tested on: HT-29; test: Antitumor activity against human HT-29 cells xenografted in BALB/c athymic nu/nu mouse assessed as decrease in tumor weight at 5 mg/kg/day, ip administered 5 times per week for 3 weeks; type: functional, organism-based
Method in brief: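 Athymic BALB/c nu/nu mice received s.c. HT29 cells in Matrigel, 200 µL per site at two flank sites. Treatment started at ~200 mm³: 5 mg/kg/d i.p., five times weekly for three weeks, in 1% DMSO/sesame oil; controls got vehicle. Three mice per group. Tumors were measured twice weekly by caliper, volume = width²×length/2. Tumors were excised and weighed at the end.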

[26] = Mean residence time (0 to t) in Sprague-Dawley rat at 20 mg/kg, ip; type: ADME, organism-based; set-up: dose 20 mg/kg, route intraperitoneal; settings: in vivo
Method in brief: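 Male Sprague–Dawley rats (300–350 g, n=3), fasted overnight with water allowed. Single 20 mg/kg i.p. dose in PBS with 0.1% Tween80 and 20% DMSO. Blood taken from saphenous and femoral veins into heparinized tubes at 0, 0.25, 0.5, 1, 2, 4, 8 and 24 h. Plasma quantified by LC-MS/MS (MRM, 483.3→404.3) after tert-butyl methyl ether/hexane extraction. Parameters derived non-compartmentally.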

[27] = tested on: SK-BR-3; test: Cell cycle arrest in human SK-BR-3 cells assessed as accumulation at Sub-G1 phase at 0.50 uM after 6 hrs using propidium iodide staining by FACS analysis; type: functional
[28] = tested on: SK-BR-3; test: Cell cycle arrest in human SK-BR-3 cells assessed as accumulation at G1 phase at 5 uM after 6 hrs using propidium iodide staining by FACS analysis; type: functional; method in brief: as §1

Cc1ccc(C)c(COc2cc(NC(=O)c3ccc4c(c3)OCO4)ccc2N(C)S(C)(=O)=O)c1
Activity [1]: 8.83%
Activity [2]: 6.14%
Activity [3]: 13.35%
Activity [4]: 9.76%
Activity [5]: 75.43%
Activity [6]: 63.55%
Activity [7]: 11.23%
Activity [8]: 24.95%
Activity [9]: 28.14%
growth inhibition (GI) [10]: Dose-dependent effect
GI50 ([10]; HL-60, 48 h): 26.9 nM
TGI ([10]; HL-60, 48 h): 96.7 nM
CC50 ([10]; HL-60, 48 h, read-out: LC50 (the source's name)): > 100 µM
growth inhibition (GI) [11]: Dose-dependent effect
GI50 ([11]; HOP-62, 48 h): 329 nM
TGI ([11]; HOP-62, 48 h): > 100 µM
CC50 ([11]; HOP-62, 48 h, read-out: LC50 (the source's name)): > 100 µM
growth inhibition (GI) [12]: Dose-dependent effect
GI50 ([12]; NCI-H226, 48 h): 686 nM
TGI ([12]; NCI-H226, 48 h): > 100 µM
CC50 ([12]; NCI-H226, 48 h, read-out: LC50 (the source's name)): > 100 µM
growth inhibition (GI) [13]: Dose-dependent effect
GI50 ([13]; NCI-H23, 48 h): 162 nM
TGI ([13]; NCI-H23, 48 h): > 100 µM
CC50 ([13]; NCI-H23, 48 h, read-out: LC50 (the source's name)): > 100 µM
growth inhibition (GI) [14]: Dose-dependent effect
TGI ([14]; HCC 2998, 48 h): 392 nM
CC50 ([14]; HCC 2998, 48 h, read-out: LC50 (the source's name)): 2970 nM
growth inhibition (GI) [15]: Dose-dependent effect
TGI ([15]; HCT-116, 48 h): 1020 nM
CC50 ([15]; HCT-116, 48 h, read-out: LC50 (the source's name)): > 100 µM
growth inhibition (GI) [16]: Dose-dependent effect
GI50 ([16]; SF-268, 48 h): 288 nM
TGI ([16]; SF-268, 48 h): > 100 µM
CC50 ([16]; SF-268, 48 h, read-out: LC50 (the source's name)): > 100 µM
growth inhibition (GI) [17]: Dose-dependent effect
GI50 ([17]; SF-539, 48 h): 125 nM
CC50 ([17]; SF-539, 48 h, read-out: LC50 (the source's name)): > 100 µM
growth inhibition (GI) [18]: Dose-dependent effect
GI50 ([18]; U-251, 48 h): 266 nM
TGI ([18]; U-251, 48 h): 21.9 µM
CC50 ([18]; U-251, 48 h, read-out: LC50 (the source's name)): > 100 µM
growth inhibition (GI) [19]: Dose-dependent effect
GI50 ([19]; SK-MEL-2, 48 h): 89.7 nM
TGI ([19]; SK-MEL-2, 48 h): 616 nM
CC50 ([19]; SK-MEL-2, 48 h, read-out: LC50 (the source's name)): > 100 µM
growth inhibition (GI) [20]: Dose-dependent effect
GI50 ([20]; SK-MEL-28, 48 h): 692 nM
TGI ([20]; SK-MEL-28, 48 h): > 100 µM
CC50 ([20]; SK-MEL-28, 48 h, read-out: LC50 (the source's name)): > 100 µM
growth inhibition (GI) [21]: Dose-dependent effect
TGI ([21]; OVCAR-3, 48 h): 166 nM
growth inhibition (GI) [22]: Dose-dependent effect
TGI ([22]; OVCAR-4, 48 h): > 100 µM
CC50 ([22]; OVCAR-4, 48 h, read-out: LC50 (the source's name)): > 100 µM
growth inhibition (GI) [23]: Dose-dependent effect
GI50 ([23]; UO-31, 48 h): 395 nM
TGI ([23]; UO-31, 48 h): > 100 µM
growth inhibition (GI) [24]: Dose-dependent effect
GI50 ([24]; MDA-MB-468, 48 h): 155 nM
TGI ([24]; MDA-MB-468, 48 h): 401 nM
Activity [25]: Active
MRT last [26]: 6 h
Activity [27]: 4.03%
Activity [28]: 64.76%

Source: ChEMBL document CHEMBL1932938, “From COX-2 inhibitor nimesulide to potent anti-cancer agent: synthesis, in vitro, in vivo and pharmacokinetic evaluation” (Eur J Med Chem, 2012)
